# An excerpt weighted towards active compounds, which were near 0.79% of everything screened.
# hIAP block: blocks human intestinal alkaline phosphatase; P09923; purified IAP, CDP-Star luminescence, 30 min; inhibition, % at 10 µM; 330,000 compounds, 0.12% hits; AID 2544;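 active = inhibition reaching a set limit with compound at 10 µM in the primary screen, cut at about 35% in these data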;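 also: plate controls were DMSO wells with enzyme for no effect and no-enzyme buffer wells for full effect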
# Target sequence (P09923 whole entry, looked up): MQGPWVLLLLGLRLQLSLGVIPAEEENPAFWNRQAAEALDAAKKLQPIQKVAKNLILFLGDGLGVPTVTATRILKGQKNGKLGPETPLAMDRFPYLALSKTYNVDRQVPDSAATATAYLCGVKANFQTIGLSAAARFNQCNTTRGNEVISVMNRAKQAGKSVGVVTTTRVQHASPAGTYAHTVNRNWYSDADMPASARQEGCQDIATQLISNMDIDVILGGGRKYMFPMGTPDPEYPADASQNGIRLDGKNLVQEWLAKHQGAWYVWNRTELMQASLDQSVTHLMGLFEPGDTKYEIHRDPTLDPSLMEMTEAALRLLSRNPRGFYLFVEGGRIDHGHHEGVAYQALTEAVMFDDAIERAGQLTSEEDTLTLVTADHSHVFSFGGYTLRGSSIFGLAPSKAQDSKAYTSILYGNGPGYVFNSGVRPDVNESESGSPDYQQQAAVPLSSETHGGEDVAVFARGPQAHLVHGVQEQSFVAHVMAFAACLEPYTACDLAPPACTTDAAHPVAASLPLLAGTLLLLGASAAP
# bIAP inhibitor: blocks bovine intestinal alkaline phosphatase activity; 190,000 tested, under 10 active; purified bovine IAP, CDP-star luminescence, 30 min; inhibition, % at 20 µM; AID 1019;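 active = over 50% inhibition of intestinal alkaline phosphatase at 20 µM in the single-dose screen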
#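 Incubation: 30 min reaction at room temperature / Material: purified bovine intestinal alkaline phosphatase (IAP) enzyme / Input: enzyme at 1/65,000,000 dilution / Dosing: 20 µM single dose / Signal: CDP-star luminescence signal / Reagent: CDP-star chemiluminescent phosphatase substrate, 30 µM final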
# mIAP activ: mouse IAP activation; muIAP, CDP-Star luminescence, 30 min; stronger effect = higher value; 1 = vehicle-only enzyme signal, 0 = enzyme-free wells; activation factor at 10 µM; 330,000 compounds, 0.24% hits; AID 2805;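 active = activation factor of at least 2 at 20 µM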
#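 Assay system: mouse IAP enzyme; Reagent: CDP-Star chemiluminescent phosphatase substrate; Compound: DMSO-dissolved test compounds; Incubation: 30 min, room temperature; Technique: luminescence from enzymatic CDP-Star hydrolysis; Controls: DMSO-only wells and no-enzyme negative control.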
# bIAP activator: increases bovine intestinal alkaline phosphatase activity | purified bovine IAP, CDP-star luminescence, 30 min; stronger effect = higher value; fold of DMSO-control signal, blank-subtracted | activation factor at 20 µM | 200,000 compounds, 0.17% hits;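 active = activation factor of 2 or more at 20 µM, a signal rise over negative controls twice the positive control's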
# hIAP activ: increases human intestinal alkaline phosphatase activity | P09923 | purified human IAP, CDP-Star luminescence, 30 min; stronger effect = higher value; 1 = vehicle-only enzyme, 0 = enzyme-free background | activation factor at 10 µM | 330,000 compounds, 0.16% hits | AID 2524;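 active = activation factor of the enzyme at least 2-fold when tested at 20 µM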
# mIAP block: blocks mouse intestinal alkaline phosphatase. inhibition, % at 10 µM. 330,000 compounds, 0.2% hits. AID 2806. purified mouse IAP, CDP-Star luminescence, 30 min;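 active = inhibition of at least 40% at 10 µM in the primary screen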;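 also: plate controls were DMSO with enzyme for no effect and no enzyme wells for full effect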
# hIAP act conf: human IAP activation confirmation | purified IAP, CDP-Star luminescence, 30 min; stronger effect = lower value | shares compounds with hIAP activ | activation (%Activity, negative = activation), % at 8.3 µM | 880 compounds, 10% hits;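 active = at least twofold enzyme activation in any of six single-dose repeats, which the averaged readout prints as negative percent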
# The depositor's hits bear a star; x = not tested or not shown.
SMILES,hIAP block,bIAP inhibitor,mIAP activ,bIAP activator,hIAP activ,mIAP block,hIAP act conf
O=C(NC(=S)NNC(=O)c1ccccc1O)c1cccnc1,-105.5,-8.3,0.834,1.1,2.05*,16.6,-0.9
CCOc1ccc(C(C)=O)cc1CSc1nc2nc(C)cc(C)n2n1,0.0,-2.8,0.981,1,1,1.9,x
CC(=O)c1cccc(NS(=O)(=O)c2ccc(C(=O)Nc3ccccc3)cc2)c1,29.9,x,1.1,x,0.701,-9.6,x
Cc1cc(=O)oc2cc(OCC(=O)NC3(C#N)CCCCC3)c(Cl)cc12,-4.9,x,0.934,x,1.05,6.6,x
CC(=O)Nc1ccc(SCC(=O)NNC(=O)CN(C)S(=O)(=O)c2ccc(C)cc2)cc1,-7.5,x,1,x,1.07,-0.2,x
Cc1c(Cl)cccc1NC(=O)C(=O)NNS(=O)(=O)c1ccc(F)cc1,-139.1,x,0.803,x,2.39*,19.7,-20.5
O=C(Cc1ccccc1)NNC(=S)Nc1ccccc1,-117.7,-33.4,0.929,1.3,2.18*,7.1,9.3
CN(Cc1ccccc1)C(=O)c1nc[nH]c1C(=O)N(C)Cc1ccccc1,0.5,x,0.908,x,0.995,9.2,x
COc1ccc(NC(=O)C2=NN(c3ccccc3)C(=O)CC2)cn1,14.5,x,0.906,x,0.855,9.4,x
COc1cc(/C=C/C(=O)OCC(=O)NC(=O)NC2CCCCC2)ccc1OC(F)F,35.1*,x,0.954,x,0.649,4.6,78.7
O=C1Nc2ccc(Br)cc2C12NNc1ccccc1O2 (stereo unspecified),-398.3,x,0.657,0.5,4.98*,34.3,35.0
CC(C)(C)OC(=O)NCCCC[C@H](NC(=O)c1[nH]cnc1C(=O)Nc1ccc(CNC(=O)OC(C)(C)C)cc1)C(=O)OC(C)(C)C,-172.2,x,1.02,x,2.72*,-2.5,8.4
Cc1ccc(NC(=O)c2ccc3snnc3c2)cc1C,-2.3,x,0.93,x,1.02,7.0,x
Cc1ccccc1CN1CCC(CNC(=O)Nc2ccc(F)cc2F)CC1,-15.5,x,1.38,x,1.16,-37.9,x
NCCNc1ccc(C(=O)N2c3ccccc3Sc3ccccc32)cc1[N+](=O)[O-],-246.0,x,0.961,x,3.46*,3.9,-42.5
COc1cccc(-c2cccc(NC(=O)C3CCN(Cc4ccc(CO)o4)CC3)c2)c1,7.8,x,0.974,x,0.922,2.6,x
N#C/C(=C\c1ccc(F)c(Cl)c1)S(=O)(=O)c1ccccn1,-22.1,x,0.906,x,1.22,9.4,x
CCOc1ccc(CC(=O)NNC(=S)NCCc2ccccc2)cc1,-105.0,-15.4,0.937,1.2,2.05*,6.3,77.5
COc1ccc(CCNC(=O)c2cc(-c3cc(C)ccc3O)n[nH]2)cc1OC,-167.6,-95.9,1.68,2*,2.68*,-67.8,-9.3
CCOc1cccc(/C=N/NC(=S)Nc2cc(S(=O)(=O)N3CCOCC3)ccc2N2CCOCC2)c1O,-113.5,2.1,1,1,2.13*,-0.2,1.1
Cc1ccc(OCC(=O)NCCCNC(=O)c2cnccn2)cc1C,-10.1,x,1.04,x,1.1,-3.8,x
CN1C(=O)/C(=C\c2cc(N=Nc3ccccc3)ccc2O)SC1=S,38.3*,27.0,0.739,0.7,0.616,26.1,2.7
CSCCC(NC(=O)c1ccco1)C(=O)N(C)CC(=O)Nc1ccccc1Br (stereo unspecified),2.6,x,1.01,x,0.974,-1.3,x
Cn1cc(/C=C(\NC(=O)c2ccccc2Cl)C(=O)NCCCN2CCOCC2)c2ccccc21,-8.7,x,1.01,x,1.09,-1.0,x
O=C(c1sc2cc(Cl)ccc2c1Cl)N1CCN(CCc2ccccn2)CC1,-0.3,x,0.952,x,1,4.8,x
SMILES,hIAP block,bIAP inhibitor,mIAP activ,bIAP activator,hIAP activ,mIAP block,hIAP act conf
CCOC(=O)C1CCN(C(=O)N2CCOCC2)CC1,-100.3,7.3,1.09,0.9,2*,-9.1,-7.6
CCOc1ccccc1CN1CCC(n2nccc2NC(=O)CCc2ccccc2)CC1,-114.6,x,1.36,x,2.15*,-35.9,26.6
CC1CCCC/C1=N/Nc1ccc([N+](=O)[O-])cc1[N+](=O)[O-] (stereo unspecified),37.2*,x,0.811,0.1,0.628,18.9,7.8
Cc1cc(OCC(=O)NNC(=O)c2cnccn2)cc(C)c1Cl,-106.1,x,0.927,x,2.06*,7.3,-54.9
Cc1cc(/C=N/NC(N)=S)c(O)c(/C=N/NC(N)=S)c1,-178.5,x,0.811,x,2.79*,18.9,-56.4
c1ccc(COc2ccc(CNn3cnnc3)cc2)cc1,54.4*,3.9,0.984,1,0.456,1.6,-4.7
O=C1C[C@@H](c2ccccc2)Oc2cc(O)cc(O)c21,11.9,x,0.943,x,0.881,5.7,x
Cc1cc2cccc(C)c2nc1SCC(=O)NNC(=O)c1ccco1,-73.6,-22.9,1.08,1.2,1.74,-7.8,x
COC(=O)CN1C(=O)C(O)(CC(=O)c2ccc(C)cc2)c2ccccc21 (stereo unspecified),37.1*,13.9,0.984,0.9,0.629,1.6,45.9
CC(=O)Nc1ccc(S(=O)(=O)N(C)CCOCc2ccccc2)cc1,38.4*,-3.3,0.995,1,0.616,0.5,-45.3
CCCn1c(=O)c(C(=O)NNC(=O)c2ccc(Cl)cc2Cl)c(O)c2ccccc21,-194.8,x,0.969,x,2.95*,3.1,-67.7
COc1ccccc1C(=O)NCC(=O)NCc1cc(=O)n(C)c(=O)n1C,38.6*,x,0.945,x,0.614,5.5,-5.2
COc1cc(/C=C2\SC(=S)N(N3CCOCC3)C2=O)ccc1O,44.4*,x,0.655,x,0.556,34.5,-24.0
COc1ccc(OC(=O)c2cccnc2)cc1,41.1*,6.5,0.92,0.9,0.589,8.0,7.3
Cc1ccc(C(C(=O)NC2CCCCC2)N(Cc2cccnc2)C(=O)c2csnn2)cc1 (stereo unspecified),14.3,x,0.954,x,0.857,4.6,x
O=C(COc1coc(CN2CCCc3ccccc32)cc1=O)Nc1ccc([N+](=O)[O-])cc1,-2.1,x,0.973,x,1.02,2.7,x
CCCN1C(=O)/C(=C2/C=Cc3ccccc3N2CC)SC1=S,38.3*,4.1,0.66,1,0.617,34.0,5.7
CC(C)(C)c1ccc(C(=O)N2CCN(c3ccc(N4CCOCC4)nn3)CC2)cc1,-10.5,x,1.09,x,1.1,-8.8,x
COc1cc(/C=C2\SC(=S)N(NC(=O)c3ccncc3)C2=O)ccc1O,35.2*,x,0.633,x,0.648,36.7,-2.7
C=CCN(Cc1nc(-c2ccccc2)no1)C(=O)c1ccco1,10.7,x,1.02,x,0.893,-2.3,x
O=C(NC1CCCCCC1)c1ccc(-n2cnnc2)cc1,35.1*,x,1.02,x,0.649,-2.1,-58.8*
Cc1onc(-c2ccccc2)c1CNC(=O)Nc1ccc(F)cc1F,-19.1,x,1.44,x,1.19,-44.1,x
CCOC(=O)C1CCN(CC(O)COc2ccc(C(=O)CC)cc2)CC1 (stereo unspecified),35.7*,-3.6,1.03,1,0.642,-3.5,-27.2
Cc1ccccc1NC(=S)NCc1ccc2c(c1)cc(C)n2C,9.1,6.7,1.27,0.9,0.909,-27.0,x
